We go through eight compounds from ChEMBL document CHEMBL1138579, “Synthesis of alkenyldiarylmethanes (ADAMs) containing benzo[d]isoxazole and oxazolidin-2-one rings, a new series of potent non-nucleoside HIV-1 reverse transcriptase inhibitors” (Eur J Med Chem, 2009).

The target of data set [1] is Human immunodeficiency virus type 1 reverse transcriptase (Human immunodeficiency virus 1, UniProt Q72547). The data set is described as follows: Inhibition of HIV1 recombinant reverse transcriptase assessed as incorporation of [32P]GTP into poly(rC).oligo(dG) (rCdG) homopolymer template primer. Summed up:
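Purified recombinant HIV-1 RT, p66/51 heterodimer. Activity followed by [32P]GTP incorporation into poly(rC)·oligo(dG) homopolymer template-primer. IC50 taken as the mean of at least two separate experiments.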

Data set [2] is described as follows: Cytotoxicity against human MT4 cells by MTT assay. It counts as cell-based.

Regarding `COc1noc2c(C)cc(C(=CCCN3CCOC3=O)c3cc(C)c4onc(OC)c4c3)cc12`, in data set [1], the IC50 turned out to be 0.93 µM.

For the compound `COc1noc2c(C)cc(/C(=C\CCN3CCOC3=O)c3cc(C)c4oc(=O)n(C)c4c3)cc12`, in data set [1], the half-inhibitory concentration (IC50) turned out to be 3.6 µM.

`COC(=O)c1cc(/C(=C/CCN2CCOC2=O)c2cc(C)c3onc(OC)c3c2)cc(Cl)c1OC`: the IC50 in data set [1] is 5.88 µM.

Take `COc1noc2c(C)cc(/C(=C\CCN3CCOC3=O)c3cccc(C#N)c3)cc12`: the IC50 in data set [1] was determined as 39.2 µM.

With `COC(=O)CCC/C=C(/c1cc(C)c2onc(OC)c2c1)c1cc(C)c2oc(=O)n(C)c2c1`, the IC50 in data set [1] came to 0.25 µM.

Turning to `COC(=O)c1cc(/C(=C/CCN2CCOC2=O)c2cc(C)c3onc(OC)c3c2)cc(C)c1OC`, the IC50 in data set [1] turned out to be 18.2 µM.

Consider `COC(=O)c1cc(/C(=C\CCN2CCOC2=O)c2cc(C)c3onc(OC)c3c2)cc(C)c1OC`, for which, in data set [1], the IC50 turned out to be 0.63 µM.

The compound `Cc1ccnc2c1NC(=O)c1cccnc1N2C1CC1` [NEVIRAPINE] returned a CC50 in data set [2] of over 200 µM.
